PAX8 reporter – inhibitors of PAX8-driven TPO luciferase reporter, primary screen, RMG-I cells, single concentration. SteadyGlo, 24 h. inhibition, % at 12.6 µM. 360,000 compounds, 1.2% hits. AID 652154, 2013;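 active means mean replicate inhibition at least 60% with every replicate also reaching 60%; inconclusive means only one of the two criteria is met; inactive means mean below 60% and not all replicates reaching 60%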;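 further: luciferase light reporting Pax8 driven TPO promoter activity; plate controls were median of neutral control wells for no effect and mitoxantrone controls for full effect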
N-glyco inh – increase of ERlucT glycosylation luciferase signal, primary screen, N-linked glycosylation inhibitor project, D54 ERlucT cells, luminescence, set 2 | D54 ERlucT glycosylation luciferase reporter, 24 h; percent of 100 nM tunicamycin response | reporter increase, % at 12.5 µM | 360,000 compounds, 0.23% hits | AID 588692, 2011;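 active means mean luciferase reporter signal, scaled so untreated is 0 and the glycosylation-blocking control 100, at or above a set limit in every replicate; inconclusive means mean reaches the limit but not every replicate does; inactive means mean below the limit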;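 further: luciferase carries N-glycosylation sites so blocking glycosylation raises the light; 0% = median of neutral control wells and 100% = median of 100 nM tunicamycin wells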
Env fusion inh – inhibitors of HIV-1 Env-driven cell-cell fusion, primary screen, HeLa-JRFL effector, CEM21 target cells, luciferase | inhibition, % at 12.3 µM | 360,000 compounds, 1.1% hits | AID 651610, 2012;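 active means mean replicate inhibition score of at least 50 and every replicate individually at or above 50; inconclusive means only one of the two criteria met; inactive means mean below 50 and not all replicates reaching 50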;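 further: 0% = plate neutral controls and 100% = maraviroc near 300 nM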
Arrestin-AP2 inh – inhibitors of beta-arrestin/AP2 binding, primary screen, biochemical, GPCR trafficking, flow cytometry; FITC-arrestin peptide / GST-AP2 beads; AP2 beta2 appendage carries R879A mutation; inhibition, % at 10 µM; 340,000 compounds, 0.31% hits; AID 504490, 2011;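 active means inhibition above a set limit, near 3 SD of compounds lacking own fluorescence, cut at about 54% in these data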;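 further: plate controls were DMSO wells for no effect and 5 µM unlabelled arrestin peptide for full effect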
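system = GST-tagged AP2 beta2-adaptin appendage (R879A) on 4 µm glutathione beads | reagent = FITC-labelled arrestin peptide probe, 50 nM final | schedule = compound with beads 12 min RT, then probe 1 h RT | signal = HyperCyt-sampled flow cytometry, FL1 channel, ex 488/em 535 nm | read-out = percent response from loss of bead-bound FITC fluorescence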
PfHsp90 set2 – growth inhibition of PfHsp90-expressing yeast, primary screen, antimalarial PfHsp90 inhibitor project, S. cerevisiae, BacTiter-Glo luminescence, single point, set 2 | BacTiter-Glo ATP, 48 h; yeast lacking PDR1 and PDR3 efflux regulators | inhibition, % at 9.4 µM | 310,000 compounds, 0.32% hits;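 active means every replicate shows inhibition above about 80%, whatever the replicate mean, limit read from the data; inconclusive means mean inhibition reaches the set limit but some replicate falls short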;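 further: 0% = DMSO neutral controls and 100% = 20 µM radicicol positive controls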
Rtt109 Vps75 – inhibitors of C. albicans Rtt109/Vps75 HAT, primary screen, biochemical, ThioGlo CoA-SH fluorescence, plate reader. Histone acetyltransferase RTT109 (Candida albicans (strain SC5314 / ATCC MYA-2876)), …. purified Rtt109/Vps75, 4 h. inhibition, % at 34.9 µM. 330,000 compounds, 0.16% hits. AID 540336, 2011;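 active means inhibition of at least 50% in every replicate; inconclusive means best replicate reaches 50% inhibition but some replicates fall short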
Target sequence (Q5AAJ8 whole entry, looked up): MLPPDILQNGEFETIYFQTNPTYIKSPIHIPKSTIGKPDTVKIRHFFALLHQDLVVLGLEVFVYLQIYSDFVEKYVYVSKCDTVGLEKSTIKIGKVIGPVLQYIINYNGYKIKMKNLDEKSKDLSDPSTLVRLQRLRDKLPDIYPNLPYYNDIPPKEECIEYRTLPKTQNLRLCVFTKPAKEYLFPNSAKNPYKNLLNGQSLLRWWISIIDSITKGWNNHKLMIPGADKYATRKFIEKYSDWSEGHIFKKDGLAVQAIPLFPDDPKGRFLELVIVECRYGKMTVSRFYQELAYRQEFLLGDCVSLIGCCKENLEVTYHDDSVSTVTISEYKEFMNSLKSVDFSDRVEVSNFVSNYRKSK
Arr-AP2 CP1 – inhibitors of arrestin peptide binding to AP2, confirmation, biochemical, cherry pick 1, flow cytometry beads | shares compounds with Arrestin-AP2 inh | GST-AP2 beads, FITC arrestin peptide binding; GST-fused beta2-adaptin appendage, R879A mutant | inhibition, % at 10 µM | 1,300 compounds, 2% hits | AID 504908, 2011;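 active means inhibition above a set limit, roughly 3 SD of non-fluorescent compound noise, cut at about 38% in these data; inactive means inhibition at or below that limit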;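 further: loss of bead fluorescence from 50 nM FITC arrestin peptide bound to appendage; 0% = negative control wells and 100% = excess unlabelled arrestin peptide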
GST GSH counter – GST-fluorescein capture on glutathione beads, confirmation, artefact control for arrestin-AP2 inhibitor project, biochemical, cherry pick 1, flow cytometry; inhibition, % at 10 µM; 1,300 compounds, 2% hits; AID 588338, 2011; GST-fluorescein binding to GSH beads, fluorescence, counter-screen; shares compounds with Arrestin-AP2 inh;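 active means inhibition above 50%, about 3 SD of the inhibition seen with non-fluorescent compounds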;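 further: fluorescein maleimide labelled GST captured on 4 micron glutathione beads; higher means more loss of bead fluorescence from quenching or blocked binding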
* = called active by the depositor; ? = inconclusive; / = no result shown; [ ] = remark or other dose. Sampled rows, rich in hits. Any-hit rate of the full collection: about 2.3%.

SMILES | PAX8 reporter | N-glyco inh | Env fusion inh | Arrestin-AP2 inh | PfHsp90 set2 | Rtt109 Vps75 | others
COc1ccc(OC)c(NC(=O)c2ccc(CN(c3cc(Cl)ccc3C)S(=O)(=O)c3ccccc3)cc2)c1 | / | -1.3 | / | 82.1* | 16.1 | -1.6 | Arr-AP2 CP1=8.8;GST GSH counter=-2.6
CNC(=O)C[C@H]1CC[C@H]2[C@@H](COc3ccc(NC(=O)c4ccno4)cc3C(=O)N2C)O1 | -1.5 | / | -14.5[16.7 µM] | / | / | /
C[C@H](CO)N1C[C@H](C)[C@@H](CN(C)S(=O)(=O)c2ccccc2)Oc2ccc(NC(=O)Nc3ccccc3)cc2C1=O | -1.8 | -0.6 | -2.8[16.7 µM] | 54.4* | 11.8 | 2.0 | Arr-AP2 CP1=10.4;GST GSH counter=-8.4
C1CCN(c2nc(N3CCCCC3)nc(N3CCNCC3)n2)CC1 | / | 3.3 | / | 100.9* | -12.4 | 4.7 | Arr-AP2 CP1=0.7;GST GSH counter=-1.3
O=C(CN1CCN(Cc2ccccc2)CC1)NCc1ccc(Cl)cc1 | 19.4 | -0.6 | -27.6 | -9.1 | 3.0 | -3.8
C[C@@H]1CN([C@H](C)CO)C(=O)c2cc(NC(=O)CCCN(C)C)ccc2O[C@@H](C)CCCCO[C@@H]1CN(C)Cc1ccc(C(=O)O)cc1 | -19.9 | / | / | / | / | /
Cc1ccc(-c2nc3ccccc3s2)cc1NC(=O)c1ccc2c(c1)OCO2 | / | 1.7 | -14.6 | 58.2* | -9.9 | 41.1 | Arr-AP2 CP1=-18.4;GST GSH counter=-10.8
Cc1ccc(C2CC(c3cccs3)=NN2C(=O)CSc2nc3ccccc3o2)cc1 (stereo not drawn) | 0.9 | -0.8 | 16.6 | 61.6* | -0.8 | 5.7 | Arr-AP2 CP1=-0.9;GST GSH counter=-7.4
O=C(C[C@@H]1CC[C@H]2[C@@H](COC[C@@H](O)CN2Cc2cc(F)ccc2F)O1)NCc1ccc(Cl)cc1 | 18.1 | / | 17.2[16.7 µM] | / | / | /
COc1ccc(S(=O)(=O)N[C@@H]2CC[C@H](CC(=O)N3CCN(c4ccccc4)CC3)O[C@H]2CO)cc1 | -19.9 | / | -0.3[16.7 µM] | / | / | /
Cc1nn(Cc2ccc(Cl)cc2Cl)c(Cl)c1/C=C/C(=O)OCC(=O)NCC(F)(F)F | / | 0.5 | / | 81.4* | 3.3 | -5.4 | Arr-AP2 CP1=-4.1;GST GSH counter=-8.3
OC[C@H]1O[C@@H](n2cnc3c(Nc4ccccc4)ncnc32)[C@H](O)[C@@H]1O | -14.7 | 4.5 | -4.5 | 1.3 | 1.7 | -0.4
CCc1ccc(N2CC(C(=O)OCc3csc(CC(=O)Nc4ccccc4C)n3)CC2=O)cc1 (stereo not drawn) | -13.5 | 1.2 | 1.5 | 62.4* | 7.6 | -6.9 | Arr-AP2 CP1=16.3;GST GSH counter=6.8
O=C(Nc1ccccc1)Oc1ccccc1N1CCOCC1 | 1.2 | 0.4 | 0.7 | 66.1* | -8.9 | -4.2 | Arr-AP2 CP1=19.5;GST GSH counter=-1.6
CCOc1ccc(C(=O)NC(=S)Nc2ccc(NC(=O)c3ccco3)c(C)c2)cc1[N+](=O)[O-] | 7.3 | 0.2 | -31.9 | 99.6* | -17.4 | / | Arr-AP2 CP1=0.7;GST GSH counter=-1.8
O=C(Nc1ccccc1F)c1ccc([N+](=O)[O-])s1 | 9.8 | -1.0 | -13.6 | 0.4 | -63.7 | 10.4
CCCC(=O)Nc1ccc2c(c1)C(=O)N(C)C[C@@H](OC)[C@H](C)CN(Cc1nccs1)[C@H](C)CO2 | -4.6 | / | 34.9[16.7 µM] | / | / | /
Cn1c(Cl)c(/C=N/OC(=O)c2ccccc2Cl)c2ccccc21 | / | 0.0 | / | 54.1* | -17.5 | -2.2 | Arr-AP2 CP1=5.0;GST GSH counter=-3.8
O=C(NCC1COc2ccccc2O1)c1ccc(NC(=O)C(c2ccccc2)c2ccccc2)cc1 (stereo not drawn) | 8.6 | -7.0 | 12.8 | 99.1* | -10.9 | -4.2 | Arr-AP2 CP1=35.3;GST GSH counter=5.4
COc1cccc(CNC(=O)C[C@@H]2CC[C@H](NC(C)=O)[C@@H](CO)O2)c1 | -7.7 | / | 15.0[16.7 µM] | / | / | /
CN(C)c1ccc(/C=C/c2ccc3ccccc3[n+]2C)cc1 | -4.5 | 1.8 | / | -4.3 | 54.2 | 28.6
O=C(NC1CCCC1)C(c1ccncc1)N(Cc1cccs1)C(=O)c1csnn1 (stereo not drawn) | / | 1.9 | / | 9.0 | -1.6 | -3.2
CCC(c1nnnn1Cc1ccco1)N(CCc1ccccc1)Cc1cc2cc(C)ccc2[nH]c1=O (stereo not drawn) | / | -1.4 | / | -1.9 | 29.5 | 3.0
Fc1ccc2cnc(-c3ccccc3)c(-c3cc(C(F)(F)F)cc(C(F)(F)F)c3)c2c1 | 4.7 | -3.6 | 34.1 | -13.2 | -14.5 | -1.8
N#Cc1cn(CCOc2ccc(F)cc2)c2ccccc12 | / | -3.1 | / | 56.7* | -10.8 | -3.5 | Arr-AP2 CP1=8.1;GST GSH counter=-9.3
SMILES | PAX8 reporter | N-glyco inh | Env fusion inh | Arrestin-AP2 inh | PfHsp90 set2 | Rtt109 Vps75 | others
Cc1ccc(S(=O)(=O)N(C)C[C@@H]2OCCCC[C@H](C)Oc3ccc(NC(=O)C4CCCCC4)cc3C(=O)N([C@@H](C)CO)C[C@H]2C)cc1 | 1.8 | / | 7.4[16.7 µM] | / | / | /
COc1ccc2c3c(cccc13)N(C)N=C2C | / | 3.0 | / | 61.6* | 20.2 | 0.4 | Arr-AP2 CP1=32.7;GST GSH counter=11.4
O=C(C[C@H]1C[C@H]2c3cc(NC(=O)C4CCOCC4)ccc3O[C@H]2[C@@H](CO)O1)NCc1ccccc1 | -0.3 | / | 22.9[16.7 µM] | / | / | /
C[C@H](CO)N1C[C@H](C)[C@@H](CN(C)Cc2ccc(Cl)c(Cl)c2)Oc2ccc(NC(=O)NC3CCCCC3)cc2CC1=O | 4.3 | / | 9.5[16.7 µM] | / | / | /
C[C@@H]1CCCCO[C@@H](CN(C)S(=O)(=O)c2ccccc2)[C@H](C)CN([C@H](C)CO)C(=O)c2cc(NS(=O)(=O)c3ccc(Cl)cc3)ccc2O1 | 65.9* | / | -1.9[16.7 µM] | / | / | /
CCC(=O)N1C[C@@H](C)[C@@H](OC)CN(C)C(=O)c2cc(NC(=O)c3ccc(F)cc3)ccc2OC[C@H]1C | -6.7 | / | 12.0[16.7 µM] | / | / | /
Cc1cnc(NC(=O)Nc2ccccc2)c(C)n1 | 0.7 | -1.2 | 13.1 | -2.8 | 14.9 | 0.9 | Arr-AP2 CP1=-14.4;GST GSH counter=-2.4
C[C@@H]1CN([C@@H](C)CO)C(=O)c2cc(NC(=O)Cc3ccccc3)ccc2O[C@@H](C)CCCCO[C@H]1CN(C)C(=O)c1ccccc1 | -14.3 | / | 2.8[16.7 µM] | / | / | /
CC(C)(C)NC(=O)NC(=O)CN1CCCCCCC1 | -6.1 | 1.4 | 2.3 | 61.9* | 2.3 | 12.7 | Arr-AP2 CP1=-12.1;GST GSH counter=-4.4

Bioassay records (PubChem BioAssay)
